According to ChEMBL document CHEMBL1140738, “New trisubstituted 1,2,4-triazole derivatives as potent ghrelin receptor antagonists. 3. Synthesis and pharmacological in vitro and in vivo evaluations” (J Med Chem, 2008):
Where a SMILES comes first, the peptide text is derived from it. [ ]: non-standard residue; d: D form. dTrp(2-Me) = Cc1[nH]c2ccccc2c1C[C@@H](N)C(=O)O

What was measured:
Rattus norvegicus [1] = experiment: Effect on growth hormone secretion in infant rat at 80 ug/kg, sc at 160 ug/kg, sc in presence of hexarelin; type: functional
How it was run: (§1)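 Infant rats given sc injection of compound at 160 µg/kg and/or hexarelin at 80 µg/kg; plasma rat GH measured (ng/mL).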

Rattus norvegicus [2] = experiment: Effect on growth hormone secretion at 160 ug/kg, sc; type: functional; how it was run: as §1
[3] = target: T1, Growth hormone secretagogue receptor type 1 (Homo sapiens, UniProt Q92847); experiment: Displacement of 125I]-His9-ghrelin from human GHSR1a expressed in LLCPK1 cells; type: cell-based, LLC-PK1
How it was run: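 Competition binding with membranes from LLC PK-1 cells transiently transfected with human GHS-R1a, incubated with 125I-His9-ghrelin and increasing concentrations of compound.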

[4] = target: T1, Growth hormone secretagogue receptor type 1; experiment: Agonist activity at GHSR1a expressed in CHO cells assessed as accumulation of intracellular calcium level at 10 uM relative to ghrelin; type: functional, cell-based
How it was run: (§2)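 CHO cells transiently expressing GHS-R1a; intracellular Ca2+ accumulation read as fluorescence output. Increasing agonist concentrations were tested for dose-response; single-point activation at 10^-5 M is expressed as percent of the maximal response to ghrelin at 10^-7 M (100%).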

[5] = target: T1, Growth hormone secretagogue receptor type 1; experiment: Antagonist activity at GHSR1a expressed in CHO cells assessed as inhibition of ghrelin induced accumulation of intracellular calcium; type: functional, cell-based
How it was run: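 Antagonism measured in CHO cells transiently transfected with GHS-R1a: ghrelin dose-response curves of [Ca2+]i accumulation (fluorescence) run in the presence of various concentrations of test compound.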

Rattus norvegicus [6] = experiment: Inhibition of hexarelin induced food intake per 100 gm of body weight in rat at 320 ug/kg, sc after 6 hrs; type: functional
How it was run: (§3)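 Rats dosed subcutaneously with compound (160 µg/kg alone, or graded 20, 80, 160, 320 µg/kg) with or without hexarelin 80 µg/kg sc. Cumulative food intake at 2 and 6 h expressed as g food per 100 g body weight; % variation versus hexarelin at 6 h = 100 × (compound+hexarelin − hexarelin)/hexarelin.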

Rattus norvegicus [7] = experiment: Inhibition of hexarelin induced food intake per 100 gm of body weight in rat at 20 ug/kg, sc after 2 hrs; type: functional; how it was run: as §3
Rattus norvegicus [8] = experiment: Inhibition of hexarelin induced food intake per 100 gm of body weight in rat at 20 ug/kg, sc after 6 hrs; type: functional; how it was run: as §3
Rattus norvegicus [9] = experiment: Inhibition of hexarelin induced food intake per 100 gm of body weight in rat at 80 ug/kg, sc after 2 hrs; type: functional; how it was run: as §3
Rattus norvegicus [10] = experiment: Inhibition of hexarelin induced food intake per 100 gm of body weight in rat at 80 ug/kg, sc after 6 hrs; type: functional; how it was run: as §3
Rattus norvegicus [11] = experiment: Inhibition of hexarelin induced food intake per 100 gm of body weight in rat at 160 ug/kg, sc after 2 hrs; type: functional; how it was run: as §3
Rattus norvegicus [12] = experiment: Inhibition of hexarelin induced food intake per 100 gm of body weight in rat at 160 ug/kg, sc after 6 hrs; type: functional; how it was run: as §3
Rattus norvegicus [13] = experiment: Inhibition of hexarelin induced food intake per 100 gm of body weight in rat at 320 ug/kg, sc after 2 hrs; type: functional; how it was run: as §3
Rattus norvegicus [14] = experiment: Effect on growth hormone secretion in infant rat at 80 ug/kg, sc; type: functional; how it was run: as §1
Rattus norvegicus [15] = experiment: Effect on food intake per 100 gm of body weight in rat at 80 ug/kg, sc after 2 hrs; type: functional; how it was run: as §3
Rattus norvegicus [16] = experiment: Effect on food intake per 100 gm of body weight in rat at 80 ug/kg, sc after 6 hrs; type: functional; how it was run: as §3
[17] = target: T1, Growth hormone secretagogue receptor type 1; experiment: Agonist activity at GHSR1a expressed in CHO cells assessed as accumulation of intracellular calcium level; type: functional, cell-based; how it was run: as §2

T1 sequence (Q92847 whole entry): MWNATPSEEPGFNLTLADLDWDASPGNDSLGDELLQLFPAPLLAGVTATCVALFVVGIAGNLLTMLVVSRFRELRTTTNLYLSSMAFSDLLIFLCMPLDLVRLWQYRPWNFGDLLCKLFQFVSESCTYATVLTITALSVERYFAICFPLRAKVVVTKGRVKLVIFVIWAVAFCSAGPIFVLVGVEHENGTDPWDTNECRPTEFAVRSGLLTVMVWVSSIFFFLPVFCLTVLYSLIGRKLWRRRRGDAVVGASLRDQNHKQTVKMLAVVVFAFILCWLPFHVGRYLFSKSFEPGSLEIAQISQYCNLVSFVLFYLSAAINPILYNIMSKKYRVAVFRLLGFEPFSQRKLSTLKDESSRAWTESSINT

Compound	IC50 [3]	Activity [4]	Kb [5]	other results
COc1ccc(Cn2c(CCc3ccccc3)nnc2[C@@H](Cc2c[nH]c3ccccc23)NC(=O)C(C)(C)N)cc1	0.011 µM	0%	0.005 µM	Activity (Rattus norvegicus [1]): 220.52 ng/mL; Activity (Rattus norvegicus [2]): 5.28 ng/mL
O=C(Cc1ccccn1)N[C@H](Cc1c[nH]c2ccccc12)c1nnc(CCc2ccccc2)n1-c1ccccc1	0.7 µM	0%		
COc1ccc(Cn2c(CCc3c[nH]c4ccccc34)nnc2[C@@H](Cc2c[nH]c3ccccc23)NC(=O)c2cnccn2)c(OC)c1	0.0185 µM	0%	0.097 µM	Activity (Rattus norvegicus [6]): 0.21 g; Activity (Rattus norvegicus [1]): 173.61 ng/mL; Activity (Rattus norvegicus [2]): 15.32 ng/mL; Activity (Rattus norvegicus [7]): 0.66 g; Activity (Rattus norvegicus [8]): 0.66 g; inhibition in vivo at 0.02 mg/kg (Rattus norvegicus [8]; Rattus norvegicus, sc, 6 h): 47%; Activity (Rattus norvegicus [9]): 0.23 g; Activity (Rattus norvegicus [10]): 0.23 g; Activity (Rattus norvegicus [11]): 0.29 g; Activity (Rattus norvegicus [12]): 0.31 g; Activity (Rattus norvegicus [13]): 0.2 g
COc1ccc(-n2c(CCc3ccccc3)nnc2[C@@H](Cc2c[nH]c3ccccc23)NC(=O)c2cnccn2)c(OC)c1	0.3 µM	1%		
Cc1[nH]c2ccccc2c1C[C@@H](NC(=O)[C@@H](N)Cc1c[nH]cn1)C(=O)N[C@@H](C)C(=O)N[C@@H](Cc1c[nH]c2ccccc12)C(=O)N[C@H](Cc1ccccc1)C(=O)N[C@@H](CCCCN)C(N)=O [EXAMORELIN] (H-H[dTrp(2-Me)]AW[dF]K-NH2)				Activity (Rattus norvegicus [14]): 253.82 ng/mL; Activity (Rattus norvegicus [15]): 1.06 g; Activity (Rattus norvegicus [16]): 1.45 g
COc1ccc(Cn2c(CCc3ccccc3)nnc2[C@@H](Cc2c[nH]c3ccccc23)NC(=O)c2ccccc2)c(OC)c1	0.0118 µM	31%		EC50 [17]: 0.016 µM
COc1ccc(Cn2c(CCc3ccccc3)nnc2[C@@H](Cc2c[nH]c3ccccc23)NC(=O)Cc2cccnc2)cc1	0.029 µM	3%	0.093 µM	
CCc1ccc(Cn2c(CCc3ccccc3)nnc2[C@@H](Cc2c[nH]c3ccccc23)NC(=O)c2ccccn2)cc1	0.067 µM	0%	0.513 µM	
COc1ccc(Cn2c(CCc3c[nH]c4ccccc34)nnc2[C@@H](Cc2c[nH]c3ccccc23)NC(=O)c2ccccn2)cc1	0.0019 µM	0%	0.102 µM	
CCc1ccc(Cn2c(CCc3ccccc3)nnc2[C@@H](Cc2c[nH]c3ccccc23)NC(=O)Cc2cccnc2)cc1	0.48 µM	3%		
COc1ccc(Cn2c(CCc3ccccc3)nnc2[C@@H](Cc2c[nH]c3ccccc23)NC(=O)c2ccncc2)c(OC)c1	0.058 µM	0%	0.093 µM	
COc1ccc(Cn2c(CCc3ccccc3)nnc2[C@@H](Cc2c[nH]c3ccccc23)NC(=O)c2ccncc2)cc1	0.22 µM	0%		
CCc1ccc(Cn2c(CCc3ccccc3)nnc2[C@@H](Cc2c[nH]c3ccccc23)NC(=O)c2ccncc2)cc1	> 1 µM	0%		
COc1ccc(Cn2c(CCc3ccccc3)nnc2[C@@H](Cc2c[nH]c3ccccc23)NCc2ccccc2)c(OC)c1	> 1 µM	20%		
COc1ccc(Cn2c(CCc3c[nH]c4ccccc34)nnc2[C@@H](Cc2c[nH]c3ccccc23)NC(=O)C2CCNCC2)cc1	0.0006 µM			EC50 [17]: 0.0016 µM
COc1ccc(Cn2c(CCc3c[nH]c4ccccc34)nnc2[C@@H](Cc2c[nH]c3ccccc23)NC(=O)Cc2ccncc2)cc1	0.076 µM	3%	0.01 µM	
COc1ccc(Cn2c(CCc3c[nH]c4ccccc34)nnc2[C@@H](Cc2c[nH]c3ccccc23)NC(=O)c2ccccn2)c(OC)c1	0.0018 µM	0%	0.019 µM	

Compound	IC50 [3]	Activity [4]	Kb [5]	other results
COc1ccc(Cn2c(CCc3ccccc3)nnc2[C@@H](Cc2c[nH]c3ccccc23)NC(=O)Cc2ccccn2)cc1	0.003 µM	6%	0.006 µM	
CCc1ccc(-n2c(CCc3c[nH]c4ccccc34)nnc2[C@@H](Cc2c[nH]c3ccccc23)NC(=O)c2ccccn2)cc1	0.049 µM	0%	0.129 µM	
COc1ccc(-n2c(CCc3ccccc3)nnc2[C@@H](Cc2c[nH]c3ccccc23)NC(=O)c2ccccn2)c(OC)c1	0.033 µM	0%	0.065 µM	
CCc1ccc(-n2c(CCc3c[nH]c4ccccc34)nnc2[C@@H](Cc2c[nH]c3ccccc23)NC(=O)Cc2ccccn2)cc1	0.096 µM	0%	0.034 µM	
COc1ccc(Cn2c(CCc3ccccc3)nnc2[C@@H](Cc2c[nH]c3ccccc23)NC(=O)c2ccccn2)cc1	0.0007 µM	0%	0.012 µM	
COc1ccc(Cn2c(CCc3ccccc3)nnc2[C@@H](Cc2c[nH]c3ccccc23)NC(=O)Cc2ccncc2)cc1	0.27 µM	6%		
CCc1ccc(Cn2c(CCc3ccccc3)nnc2[C@@H](Cc2c[nH]c3ccccc23)NC(=O)c2cnccn2)cc1	0.089 µM	0%	0.076 µM	
COc1ccc(Cn2c(CCc3ccccc3)nnc2[C@@H](Cc2c[nH]c3ccccc23)NC(=O)CCc2cccnc2)cc1	0.177 µM	5%		
COc1ccc(Cn2c(CCc3c[nH]c4ccccc34)nnc2[C@@H](Cc2c[nH]c3ccccc23)NC(=O)C(C)(C)N)c(OC)c1	0.108 µM	0%	0.014 µM	
O=C(N[C@H](Cc1c[nH]c2ccccc12)c1nnc(CCc2ccccc2)n1-c1ccccc1)c1ccccn1	0.105 µM	0%		
O=C(N[C@H](Cc1c[nH]c2ccccc12)c1nnc(CCc2c[nH]c3ccccc23)n1-c1ccccc1)c1ccccn1	0.16 µM	0%		
COc1ccc(Cn2c(CCc3c[nH]c4ccccc34)nnc2[C@@H](Cc2c[nH]c3ccccc23)NC(=O)[C@H]2CCCC[C@H]2N)c(OC)c1	0.14 µM	4%	0.14 µM	
COc1ccc(Cn2c(CCc3c[nH]c4ccccc34)nnc2[C@@H](Cc2c[nH]c3ccccc23)NC(=O)Cc2ccccn2)c(OC)c1	0.034 µM	0%	0.014 µM	
CCc1ccc(Cn2c(CCc3ccccc3)nnc2[C@@H](Cc2c[nH]c3ccccc23)NC(=O)Cc2ccccn2)cc1	0.051 µM	0%	0.124 µM	
COc1ccc(Cn2c(CCc3ccccc3)nnc2[C@@H](Cc2c[nH]c3ccccc23)NC(=O)C(C)(C)N)c(OC)c1	0.06 µM	0%	0.017 µM	
O=C(Cc1ccccn1)N[C@H](Cc1c[nH]c2ccccc12)c1nnc(CCc2c[nH]c3ccccc23)n1Cc1ccccc1	0.061 µM	4%	0.041 µM	
